A selection: hits, their analogues and other compounds. The true share with any hit is near 4.3%.
CAL PDZ FP-1: blocks peptide binding to the human CAL PDZ domain; Q9HD26; purified CAL PDZ, TMR-peptide fluorescence polarization, 1 h; inhibition, % at 24.9 µM; hit rate 0.92% among 300,000;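 active means mean inhibition of at least 30% with at least half of replicates also reaching 30%; inconclusive means no clear call, values can overlap the other calls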;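 further: 0% = DMSO neutral control and 100% = excess unlabeled competitor peptide PRC23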
Rtt109 Vps75: blocks Candida albicans Rtt109/Vps75 acetyltransferase activity. inhibition, % at 34.9 µM. hit rate 0.16% among 330,000. purified Rtt109/Vps75, ThioGlo CoA-SH fluorescence, 4 h;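 active means inhibition of at least 50% in every replicate; inconclusive means best replicate reaches 50% inhibition but some replicates fall short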
Target sequence (Q5AAJ8 whole entry, looked up): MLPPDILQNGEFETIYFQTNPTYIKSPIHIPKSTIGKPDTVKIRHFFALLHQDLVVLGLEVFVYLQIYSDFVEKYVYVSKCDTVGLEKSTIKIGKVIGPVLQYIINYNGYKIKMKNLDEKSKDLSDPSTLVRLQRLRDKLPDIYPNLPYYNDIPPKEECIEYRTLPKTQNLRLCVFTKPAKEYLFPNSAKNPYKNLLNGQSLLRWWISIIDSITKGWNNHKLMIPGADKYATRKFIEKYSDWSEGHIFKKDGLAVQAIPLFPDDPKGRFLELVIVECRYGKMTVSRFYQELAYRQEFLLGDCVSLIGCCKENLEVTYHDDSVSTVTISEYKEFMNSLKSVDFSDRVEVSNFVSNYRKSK
Dyrk1A ADPGlo: inhibitors of rat Dyrk1A kinase; hit rate 0.43% among 310,000; inhibition, % at 12.5 µM; ADP-Glo luminescence, NFATc1 peptide; Q63470; AID 504441; in the data active means inhibition above about 50%;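 further: plate controls were vehicle with enzyme for no effect and no enzyme for full effect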
ALR H2O2 inh: inhibitors of human sulfhydryl oxidase ALR | purified ALR, DTT oxidation, H2O2 HRP-luminol luminescence | inhibition, % (concentration not given with the values) | hit rate 3.8% among 290,000 | AID 485317;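 active means mean replicate inhibition above about 79%, with every replicate also reaching it, limit read from the data; inconclusive means only one of the two criteria met; inactive means mean below limit and not every replicate reaching it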
Target sequence (P55789 whole entry, looked up): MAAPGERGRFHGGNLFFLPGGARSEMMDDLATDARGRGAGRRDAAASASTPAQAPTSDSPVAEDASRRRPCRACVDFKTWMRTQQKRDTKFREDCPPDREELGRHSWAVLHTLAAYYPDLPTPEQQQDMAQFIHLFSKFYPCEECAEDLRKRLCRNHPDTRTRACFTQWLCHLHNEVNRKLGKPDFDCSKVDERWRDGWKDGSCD
CAL PDZ FP-2: blocks peptide binding to human CAL PDZ domain; inhibition, % at 20 µM; purified CAL PDZ, TMR-peptide fluorescence polarization, 1 h; Q9HD26; hit rate 0.02% among 330,000;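 active means highest replicate inhibition of at least 40%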;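 further: plate controls were DMSO neutral control wells for no effect and unlabeled competitor peptide control wells for full effect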
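material = purified tagged CAL PDZ domain construct (CerCALP) | buffer or medium = sodium phosphate/NaCl buffer pH 7.4 with TCEP, IgG, Thesit | reagent = TMR-labelled reporter peptide T*-PRC34 bound in PDZ groove | incubation = 1 h room-temperature incubation prior to read | measured by = fluorescence polarization (mP) | evaluation = percent inhibition from loss of millipolarization | control set = unlabelled peptide and DMSO controls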
* = called active by the depositor; i = inactive; ? = inconclusive; . = not tested or not shown; + = active, no number.

SMILES	CAL PDZ FP-1	Rtt109 Vps75	Dyrk1A ADPGlo	ALR H2O2 inh	CAL PDZ FP-2
O=C(CCC(=O)N1CCCC1)Nc1ccc(Cl)c(Cl)c1	0	2	5	-1	-2
CC1=NOC(=O)/C1=C\c1ccc(-c2ccc(Br)cc2)o1	0	-7	-4	.	0
CC(C)(C)C(=O)Nc1ccc(S(=O)(=O)Nc2nccs2)cc1	0	4	-1	-1	-1
Cc1cccc(NC(=O)C2CCN(S(C)(=O)=O)CC2)c1C	55*	-6	6	-5	-4
C=CCn1c(COc2ccc(OC)cc2)nnc1SCn1nnc2ccccc2c1=O	2	6	1	-13	-1
CCOC(=O)COc1ccc(Br)cc1/C=C/c1[nH]c(=O)[nH]c(=O)c1[N+](=O)[O-]	-1	10	-2	97*	0
O=C(NC1CCCC1)C(c1ccccn1)N(C(=O)c1csnn1)c1ccccc1Br (centres undefined)	.	-6	-7	.	-1
CC1(N(O)C=C2C=CC(=O)C=C2)CCCCC1=O (centres undefined)	-2	6	6	99*	-2
CC(=O)NCc1ccc(S(=O)(=O)N/N=C/c2ccc(N(C)C)cc2)cc1	-1	.	-4	98*	-3
CCOC(=O)Cn1c(=NC(=O)c2ccc([N+](=O)[O-])s2)sc2ccccc21	0	-14	3	-44	-3
O=C(NCCSc1c[nH]c2ccccc12)c1c(F)cccc1F	.	-6	0	.	-2
CCOC(=O)C1CCCN(C(=O)c2ccc3nc(-c4cccc(OC)c4)oc3c2)C1 (centres undefined)	-3	6	9	2	-2
O=C(NCC1CCOCC1)C1CCC(=O)N(Cc2cccc(C(F)(F)F)c2)C1 (centres undefined)	32*	-5	9	-1	-1
CCOc1ccccc1-n1c(SCC(=O)N2CCOCC2)nnc1-c1ccccn1	42*	13	-2	-14	.
CCN(CC)c1ccc(N)cc1	-15	-12	.	97*	1
O=C(NC1CCCCC1)N1CCN(c2ccccc2Cl)CC1	1	3	-12	16	-2
O=C(Nc1ccc2c(c1)CCC2)c1ccc(F)cc1	-10	-3	3	2	-1
O=Cc1c(N2CCN(c3ccccc3)CC2)nc2ccccn2c1=O	-1	4	5	99*	-1
CC(C(=O)Nc1ccc(Br)cc1)N(C)CC(=O)NCc1ccco1 (centres undefined)	-9	1	-4	3	-1
Cc1cc(Cl)cc(C)c1OCC(=O)NC1CCCCCC1	48*	-4	-5	-7	0
COc1ccc(-c2nc(CS(=O)CC(=O)NCCCN3CCCC(C)C3)c(C)o2)cc1OC (centres undefined)	-4	-2	-5	99*	-2
Cc1noc2ncnc(Sc3c(Cl)cccc3Cl)c12	1	-1	-2	0	-4
CC(C)NC(=O)/C(C#N)=C/c1ccc(N(C)C)o1	-2	-6	.	98*	0
Nc1nnc(SCC(=O)Nc2ccc(S(=O)(=O)N3CCOCC3)cc2)s1	.	2	3	96*	0
N#Cc1ccc(CSc2nnc(NC(=O)c3ccc(=O)[nH]c3)s2)cc1	-4	0	2	92*	-1
SMILES	CAL PDZ FP-1	Rtt109 Vps75	Dyrk1A ADPGlo	ALR H2O2 inh	CAL PDZ FP-2
COc1cccc2sc3ccc(NCc4ccc5c(c4)OCO5)cc3c(=O)c12	12	2	7	92*	1
NNC(=O)Cn1nc2n(c1=O)-c1ccccc1SC2	-7	-2	6	3	-1
O=C(NC1CCCN(Cc2ccc(Cl)cc2)C1)c1cccc(N2CCCC2=O)c1 (centres undefined)	-3	2	-5	-2	139*
O=C(NC(=S)Nc1ccccc1N1CCOCC1)c1ccco1	-5	5	-6	96*	-3
Cc1ccc(NC(=O)Nc2cccc(C)n2)cc1	-11	0	-1	-1	-2
NC(=S)NN=C1c2ccccc2-c2c(F)c(F)c(F)c(F)c21	-1	-14	.	.	-1
CCOC(=O)c1c(S(=O)(=O)N2CCN(Cc3ccccc3)CC2)c(C)n(C)c1C	-3	9	-5	-6	-2
Cc1cc(CN(C)C(=O)C2CCC(=O)N(CCc3cccc(F)c3)C2)on1 (centres undefined)	59*	-13	-8	4	0
Fc1ccc(C(CCNCc2cccs2)c2ccco2)cc1 (centres undefined)	56*	-1	.	-46	0
COc1cc(-c2nc3ccccn3c2/N=C/c2cc(OC)c(O)cc2Cl)ccc1O	1	-9	11	94*	-3
CC(NC(=O)c1ccccc1)c1nnc(SCC(=O)Nc2nnc(C3CC3)s2)n1C (centres undefined)	16	-6	0	.	-2
CCOC(=O)/C(C#N)=C/c1cc2ccc(C)cc2nc1Cl	-2	7	3	96*	-3
C=CCn1c(N)c(-c2nc3ccccc3n2C)sc1=S	0	-3	15	90*	-1
CC(=O)NC(Cc1cccc(C)c1)C(=O)NC1CCN(S(=O)(=O)c2ccccc2)CC1 (centres undefined)	49*	-6	-1	.	-1
COc1cc(C(=O)O/N=C2/C=C(C)C(=O)C=C2C)cc(OC)c1OC	-2	0	-2	26	-3
O=C(CCc1ccccc1)N1CCCC(Nc2ccc(F)cc2)C1 (centres undefined)	-1	-3	2	98*	-1
COc1ccc(S(=O)(=O)N2CCN(CC3CC=CCC3)CC2)cc1 (centres undefined)	1	18	-3	4	-3
COc1ccc(NC(=O)CSCC(=O)Nc2ccccc2N2CCCCC2)cc1	-2	-1	1	.	0
COc1ccc(S(=O)(=O)Cc2ccc(C(=O)N3CCN(Cc4ccccc4)CC3)o2)cc1	.	-5	7	?	0
CCOCCCNCC(=O)Nc1ccccc1N1CCOCC1	.	4	2	97*	0
COc1ccc(OC)c(Nc2c3c(nc4ccccc24)CCC3)c1	3	6	-5	98*	-1
CC(C)c1cc(=O)oc2c3c4c(cc12)CCCN4CCC3	-2	12	48	-11	0
N#C/C(=C\c1ccc(N2CCCC2)c([N+](=O)[O-])c1)c1nc2ccccc2[nH]1	-1	7	-4	-6	1
S=C(Nc1ccccc1)N1CCN(c2ccccc2)CC1	.	4	.	.	-1
CC(=O)Oc1ccc(/C=N/NC(=O)C2CCCN2S(=O)(=O)c2ccc(Cl)cc2)cc1 (centres undefined)	-1	4	1	100*	-3
COc1ccc(NC(=O)CSCC(=O)Nc2sccc2C#N)cc1	-2	0	23	99*	-1

Source: PubChem BioAssay (Broad Institute)
